Tests used:
[1] = molecular target: T1, 5-hydroxytryptamine receptor 1A (Homo sapiens, UniProt P08908); assay: Displacement of [3H]8-OH-DPAT from human recombinant 5-HT1A receptor expressed in HeLa cells after 30 mins by liquid scintillation counting; type: cell-based
T1 sequence (P08908 whole entry): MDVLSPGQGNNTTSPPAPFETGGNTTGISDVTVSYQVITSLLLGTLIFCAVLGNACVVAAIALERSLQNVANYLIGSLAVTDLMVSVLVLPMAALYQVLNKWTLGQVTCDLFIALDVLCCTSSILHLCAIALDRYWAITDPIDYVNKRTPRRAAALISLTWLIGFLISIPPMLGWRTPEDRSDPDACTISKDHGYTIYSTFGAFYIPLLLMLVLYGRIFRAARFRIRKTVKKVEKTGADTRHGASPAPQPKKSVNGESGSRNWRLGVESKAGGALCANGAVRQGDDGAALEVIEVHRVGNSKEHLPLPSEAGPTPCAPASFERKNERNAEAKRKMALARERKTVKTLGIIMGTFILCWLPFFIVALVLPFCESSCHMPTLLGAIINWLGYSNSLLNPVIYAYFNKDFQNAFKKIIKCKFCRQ
Procedure, shortened: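 HeLa cells stably carrying genomic clone G-21 were grown in DMEM with 10% FCS, then lysed in Tris/EDTA pH 7.4. Membranes (80–90 µg protein) were incubated in 50 mM Tris, 2.5 mM MgCl2, 10 µM pargyline, pH 7.4, with 1 nM [3H]8-OH-DPAT and competitor (1 pM–1 µM) for 30 min at 30 °C, in triplicate. Nonspecific binding with 10 µM 5-HT. pKi from 2–3 experiments.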

[2] = molecular target: T2, Alpha-1B adrenergic receptor (Rattus norvegicus) (UniProt P15823); assay: Antagonist activity at alpha1B adrenoceptor in Wistar rat spleen assessed as phenylephrine-induced contractions after 30 mins
T2 sequence (whole entry): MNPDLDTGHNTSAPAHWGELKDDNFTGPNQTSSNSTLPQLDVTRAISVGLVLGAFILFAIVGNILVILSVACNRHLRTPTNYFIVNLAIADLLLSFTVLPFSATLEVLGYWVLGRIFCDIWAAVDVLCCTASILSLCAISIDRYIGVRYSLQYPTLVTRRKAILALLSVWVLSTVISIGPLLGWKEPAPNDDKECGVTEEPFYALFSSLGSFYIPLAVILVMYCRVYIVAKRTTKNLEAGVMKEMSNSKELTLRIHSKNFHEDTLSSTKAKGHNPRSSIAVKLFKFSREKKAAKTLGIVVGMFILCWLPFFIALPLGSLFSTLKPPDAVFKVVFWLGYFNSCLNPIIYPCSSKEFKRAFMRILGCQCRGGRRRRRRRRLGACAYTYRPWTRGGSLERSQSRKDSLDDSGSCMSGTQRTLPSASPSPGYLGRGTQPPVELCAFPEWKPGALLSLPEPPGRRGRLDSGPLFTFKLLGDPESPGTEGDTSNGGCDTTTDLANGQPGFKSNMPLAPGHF
Procedure, shortened: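 Spleen strips (bisected longitudinally) in Krebs with 4 µM propranolol, 1 g resting tension, 2 h equilibration. Cumulative phenylephrine curves recorded isometrically at 30 min intervals, the first discarded and the second used as control. Antagonist pre-equilibrated 30 min before a repeat agonist curve.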

Rattus norvegicus = organism: Rattus norvegicus; assay: Selectivity ratio of Kb for alpha1D adrenoceptor in Wistar rat thoracic aorta to Kb for alpha1A adrenoceptor in Wistar rat vas deferans; type: tissue-based
[3] = molecular target: T3, Alpha-1A adrenergic receptor (Homo sapiens, UniProt P35348); assay: Displacement of [3H]prazosin from human recombinant alpha1A adrenoceptor expressed in CHO cells after 30 mins by liquid scintillation counting
T3 sequence (P35348 whole entry): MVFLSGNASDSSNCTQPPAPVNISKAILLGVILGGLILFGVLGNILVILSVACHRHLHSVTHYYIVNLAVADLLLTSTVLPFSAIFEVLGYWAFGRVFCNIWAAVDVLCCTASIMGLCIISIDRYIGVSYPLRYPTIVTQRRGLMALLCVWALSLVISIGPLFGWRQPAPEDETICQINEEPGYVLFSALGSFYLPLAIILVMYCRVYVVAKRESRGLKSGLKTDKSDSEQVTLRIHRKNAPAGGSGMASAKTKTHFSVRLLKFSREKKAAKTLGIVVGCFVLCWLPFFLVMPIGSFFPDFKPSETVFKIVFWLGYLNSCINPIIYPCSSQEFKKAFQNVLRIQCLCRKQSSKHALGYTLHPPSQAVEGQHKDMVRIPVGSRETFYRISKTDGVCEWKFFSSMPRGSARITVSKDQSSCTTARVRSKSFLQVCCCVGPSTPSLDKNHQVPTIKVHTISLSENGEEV

[4] = molecular target: T4, Alpha-1B adrenergic receptor (Homo sapiens, UniProt P35368); assay: Displacement of [3H]prazosin from human recombinant alpha1B adrenoceptor expressed in CHO cells after 30 mins by liquid scintillation counting; type: cell-based
T4 sequence (P35368 whole entry): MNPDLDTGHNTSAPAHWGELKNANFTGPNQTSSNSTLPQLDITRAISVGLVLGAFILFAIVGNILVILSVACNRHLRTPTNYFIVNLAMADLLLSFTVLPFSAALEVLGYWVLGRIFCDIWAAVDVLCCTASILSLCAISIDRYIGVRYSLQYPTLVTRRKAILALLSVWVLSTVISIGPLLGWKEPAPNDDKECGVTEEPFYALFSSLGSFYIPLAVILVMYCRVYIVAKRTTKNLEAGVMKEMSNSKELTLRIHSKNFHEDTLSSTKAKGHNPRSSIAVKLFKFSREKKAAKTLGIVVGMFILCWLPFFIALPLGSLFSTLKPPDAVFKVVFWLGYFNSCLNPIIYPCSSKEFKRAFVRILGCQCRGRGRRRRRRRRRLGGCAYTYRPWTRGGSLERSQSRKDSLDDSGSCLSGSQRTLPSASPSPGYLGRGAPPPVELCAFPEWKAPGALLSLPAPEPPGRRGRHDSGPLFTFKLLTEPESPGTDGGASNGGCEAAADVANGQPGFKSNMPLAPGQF
Procedure, shortened: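 CHO cells were stably transfected by electroporation with each human α1 subtype. Membranes (70 µg protein) were incubated in 50 mM Tris pH 7.4 with 0.1–0.4 nM [3H]prazosin and competitor (1 pM–1 µM) for 30 min at 25 °C. Nonspecific binding with 10 µM tamsulosin. Filtration and scintillation counting. pKi from 2–3 experiments in duplicate.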

Compound | Ki [1] | pKb [2] | Ratio (Rattus norvegicus) | Ki [3] | Ki [4]
COc1ccccc1N1CCN(CC2COC3(CCN(C(=O)C(F)(F)F)CC3)O2)CC1 (centres undefined) | 324 nM | 8 | 3.39 | > 1000 nM | 1000 nM
COc1ccccc1N1CCN(CC2COC3(CCN(S(=O)(=O)c4ccc([N+](=O)[O-])cc4)CC3)O2)CC1 (centres undefined) | 24.5 nM | 7.75 | 1.9 | 5.25 nM | 110 nM
COc1ccccc1N1CCN(CC2COC3(CCN(S(=O)(=O)c4ccccc4)CC3)O2)CC1 (centres undefined) | 52.5 nM | 7.94 | 0.37 | 7.94 nM | 85.1 nM
COc1ccccc1N1CCN(CC2COC3(CCNCC3)O2)CC1 (centres undefined) | 158 nM | 7.78 | 0.14 | 49 nM | 42.7 nM
COc1ccccc1N1CCN(CC2COC3(CCN(C(=O)NC(C)(C)C)CC3)O2)CC1 (centres undefined) | 87.1 nM | 7.42 | 0.08 | 12.6 nM | 129 nM
COc1ccccc1N1CCN(CC2COC3(CCN(C(=O)c4ccco4)CC3)O2)CC1 (centres undefined) | 42.7 nM | 7.69 | 0.89 | 21.4 nM | 158 nM
COc1ccccc1N1CCN(CC2COC3(CCN(S(=O)(=O)c4cccc([N+](=O)[O-])c4)CC3)O2)CC1 (centres undefined) | 43.7 nM | 8.14 | 1.02 | 3.02 nM | 69.2 nM
COc1ccccc1N1CCN(CC2COC3(CCN(S(=O)(=O)c4ccc(C)cc4)CC3)O2)CC1 (centres undefined) | 26.9 nM | 7.91 | 0.36 | 4.57 nM | 8.32 nM
COc1ccccc1N1CCN(CC2COC3(CCN(C(=O)c4ccccc4)CC3)O2)CC1 (centres undefined) | 58.9 nM | 8.19 | 0.55 | 10.7 nM | 67.6 nM
COc1ccccc1N1CCN(CC2COC3(CCSCC3)O2)CC1 (centres undefined) | 9.33 nM | 7.63 | 0.17 | 8.51 nM | 141 nM
COc1ccccc1N1CCN(CC2COC3(CCN(c4ccccc4)CC3)O2)CC1 (centres undefined) | 15.8 nM | 7.56 | 0.44 | 6.46 nM | 155 nM
COc1ccccc1N1CCN(CC2COC3(CCN(C(=O)c4ccc(C(F)(F)F)cc4)CC3)O2)CC1 (centres undefined) | 50.1 nM | 8.33 | 0.31 | 10.2 nM | 63.1 nM
COc1ccccc1N1CCN(CC2COC3(CCN(C(C)=O)CC3)O2)CC1 (centres undefined) | 64.6 nM | 7.72 | 0.2 | 60.3 nM | 1000 nM
CCCCNC(=O)N1CCC2(CC1)OCC(CN1CCN(c3ccccc3OC)CC1)O2 (centres undefined) | 79.4 nM | 7.4 | 0.81 | 20 nM | 240 nM
COc1ccccc1N1CCN(CC2COC3(CCN(C(=O)Nc4ccccc4)CC3)O2)CC1 (centres undefined) | 33.1 nM | 8.18 | 1.09 | 12 nM | 81.3 nM
COc1ccccc1N1CCN(CC2COC3(CCN(C(=O)C4CCCN4)CC3)O2)CC1 (centres undefined) | 36.3 nM | 7.86 | 0.19 | 11.7 nM | 158 nM
COc1ccccc1N1CCN(CC2COC3(CCOCC3)O2)CC1 (centres undefined) | 46.8 nM | 7.17 | 0.6 | 17 nM | 324 nM
COc1ccccc1N1CCN(CC2COC3(CCCCC3)O2)CC1 (centres undefined) | 5.13 nM | 6.72 | 12.6 |  | 126 nM
COc1ccccc1N1CCN(CC2COC3(CCS(=O)(=O)CC3)O2)CC1 (centres undefined) | 81.3 nM | 7.66 | 0.72 | 9.77 nM | 288 nM
COc1ccccc1N1CCN(CC2COC3(CCN(S(=O)(=O)c4ccc(Cl)cc4)CC3)O2)CC1 (centres undefined) | 37.2 nM | 7.36 | 1.35 | 6.46 nM | 69.2 nM
COc1ccccc1N1CCN(CC2COC3(CCN(c4ccccn4)CC3)O2)CC1 (centres undefined) | 8.91 nM | 7.86 | 0.17 | 17.8 nM | 1000 nM
COc1ccccc1N1CCN(CC2COC3(CCN(Cc4ccccc4)CC3)O2)CC1 (centres undefined) | 14.5 nM | 7.18 | 7.58 | 6.76 nM | 16.6 nM
COc1ccccc1N1CCN(CC2COC3(CCN(S(=O)(=O)c4cccs4)CC3)O2)CC1 (centres undefined) | 60.3 nM | 8.05 | 0.64 | 7.94 nM | 85.1 nM
COc1ccccc1N1CCN(CC2COC3(CCN(S(C)(=O)=O)CC3)O2)CC1 (centres undefined) | 145 nM | 7.46 | 0.59 | 18.6 nM | 363 nM
COc1ccccc1N1CCN(CC2COC3(CCN(C(=O)C4CCCCC4)CC3)O2)CC1 (centres undefined) | 20.4 nM | 7.33 | 1.17 | 30.9 nM | 110 nM
COc1ccccc1N1CCN(CC2COC3(CCN(S(=O)(=O)c4ccc(OC(F)(F)F)cc4)CC3)O2)CC1 (centres undefined) | 69.2 nM | 7.74 | 2.45 | 8.91 nM | 148 nM

Source: ChEMBL document CHEMBL3351355, “Structure-affinity/activity relationships of 1,4-dioxa-spiro[4.5]decane based ligands at α1 and 5-HT1A receptors” (Eur J Med Chem, 2014)
